What all share (type): cell-based
Assay [1] deals with Klebsiella pneumoniae (ATCC 27736). In words: Antibacterial MIC, macrodilution method, K. pneumoniae. The note with it: ATCC27736, read-out: MIC K. pneumoniae. A digest of the protocol: (§1)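 CLSI M07-A9 tube macrodilution. Strains were grown overnight on nutrient agar at 37 °C, and colonies were suspended in Mueller-Hinton broth. Inoculum was 1 × 10^6 per mL (5 × 10^5 per mL in test). DMSO stock was 5120 μg/mL. Final concentrations were 256 to […] in 2 mL. Tubes were incubated at 37 °C for 16–20 h. Controls were inoculum with and without 1% DMSO, and broth alone.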

Assay [2] concerns Escherichia coli (ATCC 25922). In words: Antibacterial MIC, macrodilution method, E. coli. Conditions: ATCC25922, read-out: MIC E. coli. Summed up:
as §1

The test system of assay [3] is Staphylococcus aureus (ATCC 25923). Kind of assay: Antibacterial MIC, macrodilution method, S. aureus. Conditions: ATCC25923, read-out: MIC S. aureus. Summed up:
as §1

Assay [4] relates to Pseudomonas aeruginosa (ATCC 9027). In words: Antibacterial MIC, macrodilution method, P. aeruginosa. The note with it: ATCC9027, read-out: MIC P. aeruginosa. A digest of the protocol: as §1
Assay [5] relates to LN-229 glioblastoma cells. In words: Antiproliferative assay. Conditions: Homo sapiens, LN-229, 72 h, read-out: IC50 LN-229. A digest of the protocol: (§2)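 Adherent lines were seeded at 500 (Capan-1), 1000 (LN-229, HCT-116) or 1500 (NCI-H460) cells/well and dosed after overnight incubation. Suspension lines were seeded at 2500 (HL-60, K-562, Z-138) or 5500 (DND-41) cells/well directly onto compound. Seven 5-fold concentrations ran from 100 to 0.006 μM for 72 h. Viability was read as MTS absorbance at 490 nm after 3 h, and IC50 was derived from OD values. Two independent experiments.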

The subject of assay [6] is HL-60 acute myeloid leukemia cells. In words: Antiproliferative assay. Conditions: Homo sapiens, HL-60, 72 h, read-out: IC50 HL-60. A digest of the protocol:
as §2

Assay [7] concerns HCT-116 colon carcinoma cells. In words: Antiproliferative assay. Conditions: Homo sapiens, HCT-116, 72 h, read-out: IC50 HCT-116. Summed up:
as §2

Assay [8] deals with K-562 chronic myeloid leukemia cells. Kind of assay: Antiproliferative assay. Conditions: Homo sapiens, K562, 72 h, read-out: IC50 K-562. A digest of the protocol: as §2
Assay [9] concerns Capan-1 pancreatic adenocarcinoma cells. Kind of assay: Antiproliferative assay. Conditions: Homo sapiens, CAPAN-1, 72 h, read-out: IC50 Capan-1. A digest of the protocol:
as §2

Assay [10] has as its system NCI-H460 non-small cell lung cancer cells. In words: Antiproliferative assay. The note with it: Homo sapiens, NCI-H460, 72 h, read-out: IC50 NCI-H460. A digest of the protocol:
as §2

≈ marks a conversion by molar mass, not a printed value. Bounds are passed on as bounds.

As usually defined, the MIC is the smallest concentration in the dilution series that meets the test's criterion for growth inhibition. `CC(C)(O/N=C(\C(=O)N[C@@H]1C(=O)N2C(C(=O)[O-])=C(C[n+]3ccccc3)CS[C@H]12)c1csc(N)n1)C(=O)O` [CAZ, ceftazidime, reference compound]: the MIC in assay [1] was 256 µg/mL (≈ 468 µM); in assay [2], 0.5 µg/mL (≈ 0.915 µM); in assay [3], 64 µg/mL (≈ 117 µM); in assay [4] it was 2 µg/mL (≈ 3.66 µM).

Take `O=C(O)c1cn(C2CC2)c2cc(N3CCNCC3)c(F)cc2c1=O` [CIP, ciprofloxacin, reference compound]: the MIC was greater than 256 µg/mL in assay [1], less than 0.125 µg/mL in [2], 0.5 µg/mL (≈ 1.51 µM) in [3] and 0.5 µg/mL (≈ 1.51 µM) in [4].

One may read the IC50 as the point on the concentration scale where inhibition reaches its midpoint. Regarding `CCN(CC)CCOc1ccc(-c2nc3ccccc3[nH]2)cc1` [Compound 12, 2-(4-(1H-Benzo[d]imidazol-2-yl)phenoxy)-N,N-diethylethan-1-amine], the MIC in assay [1], in [2], in [3] and in assay [4] was greater than 256 µg/mL throughout. The IC50 in assay [5] is no less than 65.1 µM; in assay [6], 46.4 ± 1.3 µM; in assay [7], greater than 100 µM; in assay [8], 38.2 ± 4.5 µM; in assay [9] it was 47.7 ± 3.2 µM; in assay [10], 52.4 ± 1.3 µM.

As for `O=C(COc1ccc(-c2nc3ccccc3[nH]2)cc1)N1CCOCC1` [Compound 14, 2-(4-(1H-Benzo[d]imidazol-2-yl)phenoxy)-1-morpholinoethan-1-one], the MIC in [1], in assay [2], in assay [3] and in assay [4] was greater than 256 µg/mL each time. Further, the IC50 in assay [5], in assay [6], in assay [7], in [8], in assay [9] and in [10] was greater than 100 µM each time.

Regarding `CCN(CC)CCOc1ccc(-c2nc3ccc(Cl)cc3[nH]2)cc1` [Compound 15, 2-(4-(6-Chloro-1H-benzo[d]imidazol-2-yl)phenoxy)-N,N-diethylethan-1-amine], the MIC in [1] was greater than 256 µg/mL; in assay [2] it was 256 µg/mL (≈ 744 µM); in assay [3], greater than 256 µg/mL; in assay [4], greater than 256 µg/mL. In addition, the half-inhibitory concentration (IC50) in [5] came to 44 ± 0.8 µM; in [6] it was 29.2 ± 2.2 µM; in assay [7] it was 47.2 ± 1.8 µM; in assay [8], 8.7 ± 1.1 µM; in [9], 25.1 ± 3.7 µM; in assay [10], 41.3 ± 3.7 µM.

As for `CCN(CC)CCOc1ccc(-c2nc3ccc(F)cc3[nH]2)cc1` [Compound 18, N,N-Diethyl-2-(4-(6-fluoro-1H-benzo[d]imidazol-2-yl)phenoxy)ethan-1-amine], the concentration for half-maximal inhibition (IC50) in assay [5] was 44.1 ± 5.3 µM; in assay [6] it was 51.9 ± 5.9 µM; in [7] it was 61.1 ± 0.7 µM; in assay [8], 27.6 ± 3.3 µM; in [9] it was 39.1 ± 2.1 µM; in assay [10], 37.2 ± 4.3 µM.

For `O=C(COc1ccc(-c2nc3ccc(F)cc3[nH]2)cc1)N1CCOCC1` [Compound 20, 2-(4-(6-Fluoro-1H-benzo[d]imidazol-2-yl)phenoxy)-1-morpholinoethan-1-one], the IC50 in [5], in assay [6], in assay [7], in [8], in assay [9] and in assay [10] was greater than 100 µM throughout.

Take `Fc1cc(-c2nc3ccccc3[nH]2)ccc1OCCN1CCOCC1` [Compound 21, 4-(2-(4-(1H-Benzo[d]imidazol-2-yl)-2-fluorophenoxy)ethyl)morpholine]: the 50% inhibitory concentration (IC50) in [5], in assay [6], in assay [7], in assay [8], in [9] and in assay [10] was greater than 100 µM each time.

On to `COc1cc([C@@H]2c3cc4c(cc3[C@@H](O[C@@H]3O[C@@H]5CO[C@@H](C)O[C@H]5[C@H](O)[C@H]3O)[C@H]3COC(=O)[C@H]23)OCO4)cc(OC)c1O` [Etoposide, reference compound], for which the concentration for half-maximal inhibition (IC50) was determined as 0.03 µM in [5]; 0.8 ± 0.2 µM in assay [6]; 3.7 ± 0.3 µM in [7]; 4 ± 1.3 µM in assay [8]; 3.4 ± 0.9 µM in assay [9]; 6.1 ± 1.1 µM in assay [10].

The values above are taken from article PMC12062833 (RSC Medicinal Chemistry, 2025).
